Experimental data from ChEMBL document CHEMBL4680253, “Hybrids of MEK inhibitor and NO donor as multitarget antitumor drugs” (Eur J Med Chem, 2020).
pIC50: −log10 of the molar value. The source made the active and inactive calls. The calls are words filed in the database; no cut-off is given here.

Experiments:
[1] = tested on: MDA-MB-231; assay: Induction of apoptosis in human MDA-MB-231 cells assessed as early apoptotic cells at 1 uM incubated for 24 hrs by AnnexinV-FITC and propidium iodide staining based flow cytometry (reference value: 4.4%); assay type: functional
[2] = tested on: L02; assay: Cytotoxicity against human HL7702 cells assessed as reduction in cell viability after 96 hrs by Celltiter-Glo assay; assay type: cell-based; conditions: L02, 96 h
Outline: (§1)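 Cells kept at 37 °C in humidified 5% CO2 with 10% FBS; Vero in DMEM, HL7702 in RPMI-1640. Compounds added to plated cells and incubated 96 h at 37 °C. Viability read by CellTiter-Glo reagent added directly to the wells. IC50 fitted from the readings.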

[3] = tested on: MDA-MB-231; assay: Induction of apoptosis in human MDA-MB-231 cells assessed as late apoptotic cells at 1 uM incubated for 24 hrs by AnnexinV-FITC and propidium iodide staining based flow cytometry (reference value: 3.54%); assay type: functional
[4] = biological target: T1, Dual specificity mitogen-activated protein kinase kinase; MEK1/2 (Homo sapiens) (UniProt P36507+Q02750); assay: Inhibition of MEK in human MDA-MB-231 cells assessed as reduction in MEK phosphorylation at 10 uM incubated for 4 hrs by Western blot analysis; assay type: cell-based
T1 sequence (P36507 whole entry, looked up): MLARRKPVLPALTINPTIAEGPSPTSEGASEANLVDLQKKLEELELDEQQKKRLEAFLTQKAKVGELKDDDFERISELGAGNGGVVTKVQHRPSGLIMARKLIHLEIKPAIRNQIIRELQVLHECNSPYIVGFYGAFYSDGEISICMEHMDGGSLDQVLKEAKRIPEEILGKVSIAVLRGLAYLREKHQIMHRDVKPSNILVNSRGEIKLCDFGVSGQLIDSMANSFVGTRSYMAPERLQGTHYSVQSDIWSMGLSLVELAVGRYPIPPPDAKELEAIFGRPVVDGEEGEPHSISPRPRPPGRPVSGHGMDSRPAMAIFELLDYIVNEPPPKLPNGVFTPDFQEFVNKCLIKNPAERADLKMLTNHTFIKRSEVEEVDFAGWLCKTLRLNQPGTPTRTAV
T1 sequence (Q02750 whole entry, looked up): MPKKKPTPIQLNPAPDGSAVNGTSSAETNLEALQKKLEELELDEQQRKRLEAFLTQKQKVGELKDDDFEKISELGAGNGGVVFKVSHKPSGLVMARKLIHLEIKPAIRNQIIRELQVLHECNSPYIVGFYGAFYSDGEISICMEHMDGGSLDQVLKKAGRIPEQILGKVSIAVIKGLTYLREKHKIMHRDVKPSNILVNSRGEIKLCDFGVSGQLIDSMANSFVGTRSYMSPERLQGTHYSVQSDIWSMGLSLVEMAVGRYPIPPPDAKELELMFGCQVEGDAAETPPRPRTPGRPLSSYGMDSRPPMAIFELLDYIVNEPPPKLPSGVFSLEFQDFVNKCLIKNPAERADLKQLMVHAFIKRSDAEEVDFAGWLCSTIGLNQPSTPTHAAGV
Outline: (§2)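 MDA-MB-231 in RPMI-1640 with 10% FBS. Dose series at 1, 3 and 10 µM for 2 h or 24 h; time course at 1 µM or 10 µM over several time points. RIPA lysates with protease/phosphatase inhibitors, equal protein on 4-20% SDS-PAGE, PVDF transfer, 5% milk block. Probed overnight at 4 °C for pMEK, MEK, pERK and ERK, then HRP secondary.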

[5] = tested on: HCT-116; assay: Antiproliferative activity against human HCT116 cells harboring KRAS G13D mutant assessed as inhibition of cell viability after 96 hrs by Celltiter-Glo assay; assay type: functional, cell-based; conditions: HCT-116, 96 h
[6] = Prodrug release in human HCT-116 cells assessed as increase in intracellular NO level at 100 uM measured after 2 hr by DAF-FM DA reagent based laser confocal scanning microscopy; conditions: hct-116, 2 h
[7] = biological target: T1, Dual specificity mitogen-activated protein kinase kinase; MEK1/2 (Homo sapiens); assay: Inhibition of MEK in human MDA-MB-231 cells assessed as reduction in ERK phosphorylation at 1 to 10 uM incubated for 24 hrs by Western blot analysis; assay type: cell-based; conditions: dose 1-10 µM; outline: as §2
[8] = biological target: T1, Dual specificity mitogen-activated protein kinase kinase; MEK1/2 (Homo sapiens); assay: Inhibition of MEK in human A549 cells assessed as reduction in ERK phosphorylation incubated for 2 hrs by Western blot analysis; assay type: cell-based; conditions: dose 1-10 µM
Outline: (§3)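 A549 cells in RPMI-1640 with 10% FBS, treated 2 h. Cells lysed in RIPA with protease/phosphatase inhibitors on ice for 20 min. Equal protein run on 4-20% SDS-PAGE and blotted to PVDF. Membranes blocked in 5% milk, then probed overnight at 4 °C with rabbit mAbs to pMEK, MEK, pERK and ERK, followed by HRP secondary. GAPDH used as loading control.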

[9] = biological target: T1, Dual specificity mitogen-activated protein kinase kinase; MEK1/2 (Homo sapiens); assay: Inhibition of MEK in human A549 cells assessed as reduction in MEK phosphorylation incubated for 2 hrs by Western blot analysis; assay type: cell-based; conditions: dose 1-10 µM; outline: as §3
[10] = tested on: Vero; assay: Cytotoxicity against African green monkey Vero cells assessed as reduction in cell viability after 96 hrs by Celltiter-Glo assay; assay type: cell-based; conditions: Chlorocebus sabaeus; outline: as §1
[11] = tested on: MDA-MB-231; assay: Induction of apoptosis in human MDA-MB-231 cells assessed as viable cells at 10 uM incubated for 24 hrs by AnnexinV-FITC and propidium iodide staining based flow cytometry (reference value: 90.962%); assay type: functional; conditions: read-out: Activity
[12] = tested on: MDA-MB-231; assay: Induction of apoptosis in human MDA-MB-231 cells assessed as necrotic cells at 1 uM incubated for 24 hrs by AnnexinV-FITC and propidium iodide staining based flow cytometry (reference value: 1.084%); assay type: functional
[13] = tested on: A549; assay: Antiproliferative activity against human A549 cells harboring KRAS G12S mutant assessed as inhibition of cell viability after 96 hrs by Celltiter-Glo assay; assay type: functional, cell-based; conditions: A549, 96 h
[14] = tested on: MDA-MB-231; assay: Induction of apoptosis in human MDA-MB-231 cells assessed as viable cells at 1 uM incubated for 24 hrs by AnnexinV-FITC and propidium iodide staining based flow cytometry (reference value: 90.962%); assay type: functional; conditions: read-out: Activity
[15] = tested on: MDA-MB-231; assay: Induction of apoptosis in human MDA-MB-231 cells assessed as early apoptotic cells at 10 uM incubated for 24 hrs by AnnexinV-FITC and propidium iodide staining based flow cytometry (reference value: 4.4%); assay type: functional
[16] = tested on: HL-60; assay: Antiproliferative activity against human HL60 cells harboring NRAS […] mutant assessed as inhibition of cell viability after 96 hrs by Celltiter-Glo assay; assay type: functional, cell-based; conditions: HL-60, 96 h
[17] = biological target: T1, Dual specificity mitogen-activated protein kinase kinase; MEK1/2 (Homo sapiens); assay: Inhibition of MEK in human A549 cells assessed as reduction in MEK phosphorylation by Western blot analysis; assay type: cell-based; conditions: TDE = time-dependent effect; outline: as §3
[18] = biological target: T1, Dual specificity mitogen-activated protein kinase kinase; MEK1/2 (Homo sapiens); assay: Inhibition of MEK in human A549 cells assessed as reduction in ERK phosphorylation at 1 uM incubated for 2 hrs by Western blot analysis; assay type: cell-based; outline: as §3
[19] = tested on: MDA-MB-231; assay: Antiproliferative activity against human MDA-MB-231 cells harboring KRAS G13D/BRAF G464V mutant assessed as inhibition of cell viability after 96 hrs by Celltiter-Glo assay; assay type: functional, cell-based; conditions: MDA-MB-231, 96 h
[20] = biological target: T1, Dual specificity mitogen-activated protein kinase kinase; MEK1/2 (Homo sapiens); assay: Inhibition of MEK in human MDA-MB-231 cells assessed as reduction in MEK phosphorylation at 10 uM incubated for 2 hrs by Western blot analysis; assay type: cell-based; outline: as §2
[21] = biological target: T1, Dual specificity mitogen-activated protein kinase kinase; MEK1/2 (Homo sapiens); assay: Inhibition of MEK in human A549 cells assessed as reduction in MEK phosphorylation at 10 uM incubated for 2 hrs by Western blot analysis; assay type: cell-based; outline: as §3
[22] = biological target: T1, Dual specificity mitogen-activated protein kinase kinase; MEK1/2 (Homo sapiens); assay: Inhibition of MEK in human A549 cells assessed as reduction in ERK phosphorylation by Western blot analysis; assay type: cell-based; conditions: TDE = time-dependent effect; outline: as §3
[23] = Antiproliferative activity against human A375 cells harboring BRAF V600E mutant assessed as inhibition of cell viability after 96 hrs by Celltiter-Glo assay; assay type: functional, cell-based, A375/R; conditions: A-375, 96 h
[24] = tested on: MDA-MB-231; assay: Induction of apoptosis in human MDA-MB-231 cells assessed as late apoptotic cells at 10 uM incubated for 24 hrs by AnnexinV-FITC and propidium iodide staining based flow cytometry (reference value: 3.54%); assay type: functional
[25] = biological target: T1, Dual specificity mitogen-activated protein kinase kinase; MEK1/2 (Homo sapiens); assay: Inhibition of MEK in human MDA-MB-231 cells assessed as reduction in ERK phosphorylation at 10 uM incubated for 4 hrs by Western blot analysis; assay type: cell-based; outline: as §2
[26] = biological target: T1, Dual specificity mitogen-activated protein kinase kinase; MEK1/2 (Homo sapiens); assay: Inhibition of MEK in human MDA-MB-231 cells assessed as reduction in MEK phosphorylation at 1 to 10 uM incubated for 24 hrs by Western blot analysis; assay type: cell-based; conditions: dose 1-10 µM; outline: as §2
[27] = biological target: T1, Dual specificity mitogen-activated protein kinase kinase; MEK1/2 (Homo sapiens); assay: Inhibition of MEK in human MDA-MB-231 cells assessed as reduction in ERK phosphorylation at 10 uM incubated for 2 hrs by Western blot analysis; assay type: cell-based; outline: as §2
[28] = tested on: MDA-MB-231; assay: Induction of apoptosis in human MDA-MB-231 cells assessed as necrotic cells at 10 uM incubated for 24 hrs by AnnexinV-FITC and propidium iodide staining based flow cytometry (reference value: 1.084%); assay type: functional

inhibition [4]: 100%
pIC50 [5]: 6.17
Drug metabolism [6]: Metabolite_Detected
inhibition [7]: Active
inhibition [8]: Dose-dependent effect
inhibition [9]: Dose-dependent effect
pIC50 [13]: 5.96
pIC50 [16]: 6.28
inhibition [17]: Tde
inhibition [18]: Active
pIC50 [19]: 7.03
inhibition [20]: Active
inhibition [21]: Active
inhibition [22]: Tde
inhibition [25]: 100%
inhibition [26]: Active
inhibition [27]: Active
SMILES: CNS(=O)(=O)Nc1cccc(Cc2c(C)c3ccc(OCCOc4no[n+]([O-])c4S(=O)(=O)c4ccccc4)cc3oc2=O)c1F
Activity [1]: 20.2%
pIC50 [2]: 5.56
Activity [3]: 8.15%
pIC50 [10]: 5.36
viability at 10 µM [11]: 57.2%
Activity [12]: 3.613%
viability at 1 µM [14]: 68%
Activity [15]: 22.9%
pIC50 [23]: 6.48
Activity [24]: 5.11%
Activity [28]: 14.737%
